Legend:
[1] = test system: wide range of cancer cell lines; details: initially reported; cited from earlier work
HCT-116 (colon cancer) [2] = assay: proliferative cell growth inhibition assay, HCT-116; type: cell-based; details: Homo sapiens, HCT-116, read-out: IC50(cell line) HCT-116
How it was run: (§1)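 Cell viability assays, run on proliferating tumour lines and on quiescent IMR-90 immortalized human fibroblasts, gave IC50 values. Cell preparation and sample handling were automated. The automation protocol changed between the earlier and the later test series.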

[3] = test system: quiescent IMR-90 immortalized human fibroblasts; assay: IMR-90 cytotoxicity assay; type: cell-based; details: IMR-90, read-out: IC50(cell line) IMR-90
How it was run: as §1

A2058 (melanoma) = assay: proliferative cell growth inhibition assay, A2058; type: cell-based; details: Homo sapiens, A2058, read-out: IC50(cell line) A2058
How it was run: as §1

HCT-116 (colon cancer) [4] = assay: cell viability assay, HCT-116; type: cell-based; details: Homo sapiens, HCT-116, read-out: IC50(HCT-116)
How it was run: as §1

[5] = test system: H522-T1 (nonsmall cell lung cancer); assay: proliferative cell growth inhibition assay, H522-T1; type: cell-based; details: H522-T1, read-out: IC50(cell line) H522-T1
How it was run: as §1

In the case of C=C(C)CC(OC)[C@H](O)C(=O)N[C@@H](OC)[C@@H]1C[C@@H](O)C(C)(C)[C@@H](C[C@H](O)[C@@H](C)[C@H]2Cc3c(C)c(O)cc(O)c3C(=O)O2)O1 (single isomer, unassigned; (+)) [compound 1, (+)-irciniastatin A], the “differential activities against cancer cell lines” value [1] is given as > 10000 fold, the IC50 (HCT-116 (colon cancer) [2]) is given as 4 nM and the IC50 [3] is given as 27 nM. The IC50 (A2058 (melanoma)) was 0.4 nM, the IC50 (HCT-116 (colon cancer) [4]) was 0.2 nM and the IC50 [5] was 1 nM.
